Source: article PMC8892239 (EFSA Journal, 2022)
≈ marks a conversion by molar mass, not a printed value. Read-outs that look alike come from different tables or passages of the source.

Columns and labels:
[1] = Forced degradation of EQ in compound feed; type: physicochemical
[2] = Metabolism of 14C-EQ in liver slices; type: in vitro ADME, rat, laying hen and goat; settings: 10 and 100 µM, 37°C, 2 h
[3] = Metabolism of 14C-EQ in liver microsomes; type: in vitro ADME, rat, laying hen and goat; settings: 10 and 100 µM, 37°C, 2 h
In short: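 Liver microsomes were used. Hen (Isa-Warren) and goat (Deutsche Edelziege/Burenziege) microsomes were prepared in-house; rat microsomes were commercial. Incubation was with ring-¹⁴C(U)-labelled test compound at 10 and 100 µM, 37°C, 2 h.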

male BALB/c mice = test: Subchronic; type: in vivo, mouse; settings: EQ 5,000 mg/kg feed, after 10 days, mice refused their feed
In short: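 Groups of 10 BALB/c mice were fed the dimer for 90 days. Nominal levels were 0, 0.1, 1, 100, 1,000, 3,000 and 5,000 mg/kg feed, equal to 0, 0.015, 0.081, 10, 99, 286 and 518 mg/kg bw per day. A parent-compound group started at 5,000 mg/kg feed, was reduced to 1,000 mg/kg feed and was later excluded. BMD modelling used a 10% (or 20%) benchmark response.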

Atlantic salmon = test: Tolerance study in Atlantic salmon; type: in vivo, Salmo salar L.
cattle for fattening = test: Tolerance study in cattle for fattening; type: in vivo, male Holstein calves
[4] = Residues of EQ and metabolites/TPs in cattle tissues; type: in vivo; settings: for concentration at 42 days: Holstein, bovine, oral, 50 mg EQ/kg complete feed; for residue in muscle, highest value: LOQs as above
[5] = Residues of EQ and metabolites/TPs in laying hen tissues and eggs; type: in vivo, laying hens; settings: liquid egg, control (0 mg EQ/kg feed); LOQ 2 µg/kg whole egg
In short: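 Liver, kidney, muscle and skin/fat were taken from eight hens per group after 56 days of feeding. Twelve eggs per treatment were collected: four per day on three consecutive days at the end of the study. EQ, EQDM, EQI, DHEQ, DEQ and metabolites A–C were measured. LOQs: EQ 0.5 (muscle) to 2 (other tissues) µg/kg; EQDM 0.5–1 µg/kg; EQI 1.5 µg/kg; DHEQ 0.5 µg/kg; whole egg 2 µg/kg per analyte.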

[6] = Residues of EQ and EQDM in fish flesh; type: in vivo; settings: Atlantic salmon, oral, 50 mg EQ/kg feed
In short: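 Flesh was sampled from 15 fish per group after 90 days of feeding. The parent compound and its dimer were quantified by HPLC with fluorescence detection.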

Avena sativa (oat) = test: Seedling emergence and seedling growth test, OECD 208; type: in vivo
In short: (§1)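 Soil was spiked with the test compound; measured concentrations were checked against nominal. From 50% emergence in controls, emergence, survival and visible phytotoxicity were recorded weekly for 21 days. At the end, emergence, survival, shoot fresh weight and visible damage were recorded. Effect concentrations were derived from dose–response curves.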

[7] = system: Brassica napus (oilseed rape); test: as above; type: in vivo; settings: 21 days
In short: as §1

Pisum sativum (pea) = test: as above; type: in vivo; settings: 21 days
In short: as §1

Daphnia magna = test: 21-day semi-static reproduction test; type: in vivo
Chironomus riparius = test: Water-sediment test with spiked sediment, OECD 218, 28 days; type: in vivo; settings: nominal
In short: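 GLP static 28-day Chironomus riparius water–sediment test per OECD 218. The sediment was spiked at 62.5, 125, 250, 500 and 1,000 mg/kg sediment DW (nominal).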

[8] = system: Skeletonema pseudocostatum; test: Marine algal growth inhibition test, ISO 10253:2016; type: in vivo; settings: read-out: ErC50
In short: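 Test concentrations were measured analytically at 0 and 72 h. Endpoints were expressed on the geometric mean of the measured concentrations. An EC50 was also predicted from the initially measured concentrations.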

Risk characterisation = test: Risk characterisation
In short: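 For each compartment, a PNEC was derived by dividing the NOEC (or EC10 where indicated) by an assessment factor. Risk was expressed as the PEC/PNEC ratio.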

[9] = Assessment of secondary poisoning
[10] = Antioxidant efficacy, storage of complete feed for chickens for fattening
[11] = Antioxidant efficacy, storage of complete feed for sows; settings: for peroxide value after 3 months of storage: basal feed 47.3 meq O2/kg fat
[12] = Oxygen bomb method, feed for sows
[13] = ref EFSA, 2010, cited from earlier work
[14] = 5,000 mg/kg feed (EQ4), 90 days
[15] = 10,000 mg/kg feed (EQ5), 90 days

SMILES: CCOc1ccc2c(c1)C(C)=CC(C)(C)N2 [EQ, 6‐ethoxy‐1,2‐dihydro‐2,2,4‐trimethylquinoline]
- share of the lost EQ identified as DMEQ, EQI and EQDM ([1]; H2O2): around 56%
- EQ oxidised ([1]; H2O2, after 4 h): 83%
- EQ oxidised ([1]; H2O2, spontaneously): 75%
- extent of metabolism [2]: metabolised extensively
- number of metabolites identified ([2]; irrespective of origin): 17
- extent of metabolism [3]: metabolised extensively
- number of metabolites identified ([3]; irrespective of origin): 18
- loss of initial body weight (male BALB/c mice): 11%
- condition factor (Atlantic salmon; 5,000 mg/kg feed (EQ4)): 1.3 g/mL
- daily feed intake (Atlantic salmon; 5,000 mg/kg feed (EQ4)): 2.9 g/fish per day
- specific growth rate (Atlantic salmon; 5,000 mg/kg feed (EQ4)): 0.8 % bw per day
- total feed intake (Atlantic salmon; 5,000 mg/kg feed (EQ4)): 255 g/fish
- bw gain (Atlantic salmon; [14]): 276 g
- final bw (Atlantic salmon; [14]): 537 g
- condition factor (Atlantic salmon; 10,000 mg/kg feed (EQ5)): 1.1 g/mL
- daily feed intake (Atlantic salmon; 10,000 mg/kg feed (EQ5)): 1.1 g/fish per day
- final salmon length (Atlantic salmon; 10,000 mg/kg feed (EQ5)): 29 cm
- specific growth rate (Atlantic salmon; 10,000 mg/kg feed (EQ5)): 0.1 % bw per day
- total feed intake (Atlantic salmon; 10,000 mg/kg feed (EQ5)): 100 g/fish
- bw gain (Atlantic salmon; [15]): 38 g
- final bw (Atlantic salmon; [15]): 301 g
- mortality (Atlantic salmon; up to 10,000 mg/kg feed, 90 days): No fish died
- margin of safety (cattle for fattening; 50 mg ethoxyquin/kg feed): 10
- gamma-glutamyl transpeptidase (cattle for fattening; 1× (50 mg/kg feed), 42 days): 22.4 µ/L
- platelet count (cattle for fattening; 1× (50 mg/kg feed), 42 days): 452000 µL⁻¹
- platelet count (cattle for fattening; 3× (150 mg/kg feed), 42 days): 394000 µL⁻¹
- platelet count (cattle for fattening; 10× (500 mg/kg feed), 42 days, p = 0.01 to the control): 264000 µL⁻¹
- concentration at 42 days ([4]; kidney, residue in kidney, highest value, cattle, 50 mg EQ/kg complete feed for 42 days, LOQs 1.5–2 µg EQ, EQDM, metabolite A/kg, 0.5–1 µg EQI, DHEQ/kg): 19.9 ng/g
- concentration at 42 days ([4]; liver): 34 ng/g
- residue in muscle, highest value ([4]; cattle, 50 mg EQ/kg complete feed for 42 days): ˂ LOQ
- residue in muscle, highest value ([4]; cattle, control (0 mg EQ/kg feed), 42 days): ˂ LOQ
- residue in eggs [5]: ˂ LOQ^( ^d ^)
- concentration at 90 days [6]: 40 ng/g
- EC50, shoot fresh weight (Avena sativa (oat); 21 days): 242.2 mg/kg
- effects on seedling emergence and survival of emerged seedlings (Avena sativa (oat); up to 1,000 mg test item/kg soil DW): No adverse effects
- EC50, shoot fresh weight [7]: 155.6 mg/kg
- EC50, shoot fresh weight (Pisum sativum (pea)): 181.3 mg/kg
- EC10 (Daphnia magna; as used in risk characterisation): 0.06 µg/mL (≈ 0.276 µM)
- 21-day EC10 (number of offspring per introduced and survived parent) (Daphnia magna; nominal concentrations, 95% confidence interval 46.9–76.0): 0.0597 µg/mL
- EC10 development rate (Chironomus riparius): > 250 mg/kg sediment DW
- NOEC development rate (Chironomus riparius): 125 mg/kg sediment DW
- NOEC emergence rate (Chironomus riparius): 250 mg/kg sediment DW
- EC50 [8]: 3.3 µg/mL (≈ 15.2 µM)
- PEC/PNEC, fish farmed in land-based systems (Risk characterisation): 0.10
- PEC/PNEC, freshwater sediment (Risk characterisation): 0.02
- PEC/PNEC, marine sediment (Risk characterisation): 1,550
- PEC/PNEC, terrestrial compartment (earthworm) (Risk characterisation): 0.03
- PNEC, freshwater sediment (Risk characterisation; AF 10): 12,500 μg/kg
- PNEC, terrestrial compartment (earthworm) (Risk characterisation; AF 10): 17,100 μg/kg
- PNEC, freshwater compartment (Risk characterisation; AF 50): 1.2 µg/L
- PEC/PNEC, freshwater compartment (Risk characterisation; EQ used in terrestrial animals): 5
- PNECsed, marine sediment (Risk characterisation; equilibrium partitioning approach, AF 1,000): 70.8 µg/kg
- PECfish/PNECoral [9]: 1
- NECoral ([9]; from NOEC 80 mg/kg feed, assessment factor of 90): 0.89 mg/kg
- PECfish/PNECoral ([9]; listed as Ethoxyquin): 1.0
- loss of EQ content in feed after 3 months ([10]; 25–30°C, 55–65% RH, EQ = 50 mg EQ/kg feed (EQ50)): approximately 40%
- range in which considered an efficacious antioxidant in feed ([10]; Panel's overall conclusion): 25–50 mg/kg complete feed
- EQ content after 3 months of storage ([11]; 25 mg EQ/kg feed (EQ25)): completely disappeared
- peroxide value after manufacturing ([11]; 25 mg EQ/kg feed (EQ25)): 0.89 meq O2/kg fat
- peroxide value after 3 months of storage ([11]; 25 mg EQ/kg feed (EQ25)): approx. 23.8
- peroxide value after manufacturing ([11]; 50 mg EQ/kg feed (EQ50)): 1.36 meq O2/kg fat
- reduction of EQ after 3 months of storage ([11]; 50 mg EQ/kg feed (EQ50)): approx. 80%
- peroxide value after 3 months of storage ([11]; 50 mg EQ/kg feed (EQ50)): ~13.6
- protection factor ([12]; 25 mg ethoxyquin/kg feed (EQ25)): 1.50
- protection factor ([12]; 50 mg ethoxyquin/kg feed (EQ50)): 1.78
- Octanol/water partition coefficient (log Kow 25°C) ([13]; pH 5): 3.18
- Octanol/water partition coefficient (log Kow 25°C) ([13]; pH 7): 3.39
- Octanol/water partition coefficient (log Kow 25°C) ([13]; pH 9): 3.19
